# Test results: ChEMBL document CHEMBL4715736, “Identification of anticancer agents based on the thieno[2,3-b]pyridine and 1H-pyrazole molecular scaffolds” (2016)
# Legend:
# Type in all cases: functional
# 786-0 [1] = test: Growth inhibition of human 786-0 cells assessed as cell growth at 0.01 uM incubated for 48 hrs by sulforhodamine B assay relative to control; conditions: read-out: Activity
# In short: (§1)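 NCI Developmental Therapeutics Program NCI60 panel. Compounds that were active in the 10 µM one-dose screen went on to dose–response testing. Growth at each concentration is expressed relative to untreated control (100%). GI50 (concentration giving 50% of maximal inhibition of proliferation) and TGI (concentration giving total growth inhibition) were derived from the curves.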
# A498 [2] = test: Growth inhibition of human A498 cells assessed as cell growth at 0.1 uM incubated for 48 hrs by sulforhodamine B assay relative to control; conditions: read-out: Activity; in short: as §1
# HOP-62 = test: Growth inhibition of human HOP-62 cells assessed as cell growth at 100 uM incubated for 48 hrs by sulforhodamine B assay relative to control; conditions: read-out: Activity
# SR = test: Growth inhibition of human SR cells assessed as cell growth at 0.01 uM incubated for 48 hrs by sulforhodamine B assay relative to control; conditions: read-out: Activity
# SW-620 = test: Growth inhibition of human SW-620 cells assessed as cell growth at 0.1 uM incubated for 48 hrs by sulforhodamine B assay relative to control; conditions: read-out: Activity
# SF-268 = test: Growth inhibition of human SF-268 cells assessed as cell growth at 100 uM incubated for 48 hrs by sulforhodamine B assay relative to control; conditions: read-out: Activity
# OVCAR-8 [3] = test: Growth inhibition of human OVCAR-8 cells assessed as cell growth at 1 uM incubated for 48 hrs by sulforhodamine B assay relative to control; conditions: read-out: Activity
# BT-549 = test: Growth inhibition of human BT-549 cells assessed as cell growth at 0.1 uM incubated for 48 hrs by sulforhodamine B assay relative to control; conditions: read-out: Activity
# NCI-H460 = test: Growth inhibition of human NCI-H460 cells assessed as cell growth at 100 uM incubated for 48 hrs by sulforhodamine B assay relative to control; conditions: read-out: Activity
# RPMI-8226 [4] = test: Growth inhibition of human RPMI-8226 cells incubated for 48 hrs by sulforhodamine B assay
# In short: (§2)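 NCI DTP 60-line human tumour panel. Dose-response curves were run only for ligands active in the initial 10 µM screen. GI50 (concentration giving 50% of maximal inhibition of proliferation) and TGI (concentration giving total growth inhibition) were derived from these curves.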
# SNB-19 = test: Growth inhibition of human SNB-19 cells incubated for 48 hrs by sulforhodamine B assay; in short: as §2
# CAKI-1 = test: Growth inhibition of human CAKI-1 cells assessed as cell growth at 100 uM incubated for 48 hrs by sulforhodamine B assay relative to control; conditions: read-out: Activity; in short: as §1
# RPMI-8226 [5] = test: Growth inhibition of human RPMI-8226 cells assessed as cell growth at 1 uM incubated for 48 hrs by sulforhodamine B assay relative to control; conditions: read-out: Activity
# MDA-MB-468 = test: Growth inhibition of human MDA-MB-468 cells assessed as cell growth at 0.1 uM incubated for 48 hrs by sulforhodamine B assay relative to control; conditions: read-out: Activity
# LOX IMVI = test: Growth inhibition of human LOX IMVI cells assessed as cell growth at 1 uM incubated for 48 hrs by sulforhodamine B assay relative to control; conditions: read-out: Activity
# UACC-257 = test: Growth inhibition of human UACC-257 cells incubated for 48 hrs by sulforhodamine B assay; in short: as §2
# IGROV-1 = test: Growth inhibition of human IGROV-1 cells assessed as cell growth at 0.1 uM incubated for 48 hrs by sulforhodamine B assay relative to control; conditions: read-out: Activity
# OVCAR-8 [6] = test: Growth inhibition of human OVCAR-8 cells assessed as cell growth at 0.01 uM incubated for 48 hrs by sulforhodamine B assay relative to control; conditions: read-out: Activity
# MCF7 = test: Growth inhibition of human MCF7 cells assessed as cell growth at 0.1 uM incubated for 48 hrs by sulforhodamine B assay relative to control; conditions: read-out: Activity
# NCI/ADR-RES = test: Growth inhibition of human NCI/ADR-RES cells assessed as cell growth at 0.01 uM incubated for 48 hrs by sulforhodamine B assay relative to control; conditions: read-out: Activity
# OVCAR-4 = test: Growth inhibition of human OVCAR-4 cells assessed as cell growth at 0.01 uM incubated for 48 hrs by sulforhodamine B assay relative to control; conditions: read-out: Activity
# 786-0 [7] = test: Growth inhibition of human 786-0 cells incubated for 48 hrs by sulforhodamine B assay; conditions: for CC50: read-out: LC50 (the source's name); in short: as §1
# HT-29 = test: Growth inhibition of human HT-29 cells incubated for 48 hrs by sulforhodamine B assay
# In short: (§3)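 NCI60 panel at the NCI Developmental Therapeutics Program. Only compounds active in the 10 µM screen went to dose-response testing. GI50, the concentration giving 50% of maximal inhibition of proliferation, and TGI, the concentration giving total growth inhibition, were derived from the dose-response curves.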
# A498 [8] = test: Growth inhibition of human A498 cells assessed as cell growth at 100 uM incubated for 48 hrs by sulforhodamine B assay relative to control; conditions: read-out: Activity; in short: as §1
# NCI-H226 [9] = test: Growth inhibition of human NCI-H226 cells assessed as cell growth at 0.01 uM incubated for 48 hrs by sulforhodamine B assay relative to control; conditions: read-out: Activity
# NCI-H322M = test: Growth inhibition of human NCI-H322M cells assessed as cell growth at 0.01 uM incubated for 48 hrs by sulforhodamine B assay relative to control; conditions: read-out: Activity
# RXF 393 = test: Growth inhibition of human RXF 393 cells assessed as cell growth at 0.1 uM incubated for 48 hrs by sulforhodamine B assay relative to control; conditions: read-out: Activity
# RPMI-8226 [10] = test: Growth inhibition of human RPMI-8226 cells assessed as cell growth at 0.1 uM incubated for 48 hrs by sulforhodamine B assay relative to control; conditions: read-out: Activity
# COLO 205 = test: Growth inhibition of human COLO 205 cells assessed as cell growth at 0.01 uM incubated for 48 hrs by sulforhodamine B assay relative to control; conditions: read-out: Activity; in short: as §1
# MOLT-4 [11] = test: Growth inhibition of human MOLT-4 cells assessed as cell growth at 100 uM incubated for 48 hrs by sulforhodamine B assay relative to control; conditions: read-out: Activity
# K562 = test: Growth inhibition of human K562 cells assessed as cell growth at 100 uM incubated for 48 hrs by sulforhodamine B assay relative to control; conditions: read-out: Activity
# 786-0 [12] = test: Growth inhibition of human 786-0 cells assessed as cell growth at 100 uM incubated for 48 hrs by sulforhodamine B assay relative to control; conditions: read-out: Activity
# MOLT-4 [13] = test: Growth inhibition of human MOLT-4 cells incubated for 48 hrs by sulforhodamine B assay; conditions: for CC50: read-out: LC50 (the source's name); in short: as §3
# NCI-H226 [14] = test: Growth inhibition of human NCI-H226 cells assessed as cell growth at 0.1 uM incubated for 48 hrs by sulforhodamine B assay relative to control; conditions: read-out: Activity
smiles,measurement,setting,value
CCc1ccccc1NC(=O)c1sc2nc3c(cc2c1N)C(=O)CCC3,growth at 0.01 µM,786-0 [1],90%
same,growth at 0.1 µM,A498 [2],72%
same,growth at 100 µM,HOP-62,-22%
same,growth at 0.01 µM,SR,100%
same,growth at 0.1 µM,SW-620,83%
same,growth at 100 µM,SF-268,12%
same,growth at 1 µM,OVCAR-8 [3],60%
same,growth at 0.1 µM,BT-549,101%
same,growth at 100 µM,NCI-H460,3%
same,GI50,RPMI-8226 [4],0.853 µM
same,LC50,RPMI-8226 [4],> 100 µM
same,TGI,RPMI-8226 [4],≥ 100 µM
same,GI50,SNB-19,0.763 µM
same,LC50,SNB-19,> 100 µM
same,TGI,SNB-19,> 100 µM
same,growth at 100 µM,CAKI-1,35%
same,growth at 1 µM,RPMI-8226 [5],41%
same,growth at 0.1 µM,MDA-MB-468,75%
same,growth at 1 µM,LOX IMVI,39%
same,GI50,UACC-257,19.9 µM
same,LC50 (concentration killing 50% of cells),UACC-257,> 100 µM
same,TGI,UACC-257,> 100 µM
same,growth at 0.1 µM,IGROV-1,102%
same,growth at 0.01 µM,OVCAR-8 [6],98%
same,growth at 0.1 µM,MCF7,83%
same,growth at 0.01 µM,NCI/ADR-RES,102%
same,growth at 0.01 µM,OVCAR-4,89%
same,GI50,786-0 [7],0.578 µM
same,TGI,786-0 [7],≥ 100 µM
same,CC50,786-0 [7],> 100 µM
same,GI50,HT-29,0.372 µM
same,LC50,HT-29,> 100 µM
same,TGI,HT-29,29.5 µM
same,growth at 100 µM,A498 [8],-10%
same,growth at 0.01 µM,NCI-H226 [9],89%
same,growth at 0.01 µM,NCI-H322M,97%
same,growth at 0.1 µM,RXF 393,66%
same,growth at 0.1 µM,RPMI-8226 [10],96%
same,growth at 0.01 µM,COLO 205,102%
same,growth at 100 µM,MOLT-4 [11],31%
same,growth at 100 µM,K562,13%
same,growth at 100 µM,786-0 [12],-17%
same,GI50,MOLT-4 [13],0.529 µM
same,TGI,MOLT-4 [13],> 100 µM
same,CC50,MOLT-4 [13],> 100 µM
same,growth at 0.1 µM,NCI-H226 [14],86%
Cc1ccc(NC(=O)c2sc3nc4c(cc3c2N)C(=O)CCC4)cc1C,growth at 0.01 µM,786-0 [1],98%
same,growth at 0.1 µM,A498 [2],78%
same,growth at 100 µM,HOP-62,28%
same,growth at 0.01 µM,SR,106%
same,growth at 0.1 µM,SW-620,95%
same,growth at 100 µM,SF-268,14%
same,growth at 1 µM,OVCAR-8 [3],68%
same,growth at 0.1 µM,BT-549,108%
same,growth at 100 µM,NCI-H460,-9%
same,GI50,RPMI-8226 [4],1.43 µM
same,LC50,RPMI-8226 [4],> 100 µM
same,GI50,SNB-19,0.558 µM
same,LC50,SNB-19,> 100 µM
same,TGI,SNB-19,> 100 µM
same,growth at 100 µM,CAKI-1,22%
same,growth at 1 µM,RPMI-8226 [5],57%
same,growth at 0.1 µM,MDA-MB-468,83%
same,growth at 1 µM,LOX IMVI,42%
same,LC50 (concentration killing 50% of cells),UACC-257,> 100 µM
same,TGI,UACC-257,> 100 µM
same,growth at 0.1 µM,IGROV-1,99%
same,growth at 0.01 µM,OVCAR-8 [6],97%
same,growth at 0.1 µM,MCF7,86%
same,growth at 0.01 µM,NCI/ADR-RES,100%
same,growth at 0.01 µM,OVCAR-4,94%
same,GI50,786-0 [7],0.614 µM
same,TGI,786-0 [7],> 100 µM
same,CC50,786-0 [7],> 100 µM
same,GI50,HT-29,0.399 µM
same,LC50,HT-29,> 100 µM
same,TGI,HT-29,≥ 100 µM
same,growth at 100 µM,A498 [8],-17%
same,growth at 0.01 µM,NCI-H226 [9],90%
same,growth at 0.01 µM,NCI-H322M,93%
same,growth at 0.1 µM,RXF 393,82%
same,growth at 0.1 µM,RPMI-8226 [10],97%
same,growth at 0.01 µM,COLO 205,101%
same,growth at 100 µM,MOLT-4 [11],-6%
same,growth at 100 µM,K562,-4%
same,growth at 100 µM,786-0 [12],20%
same,GI50,MOLT-4 [13],6.41 µM
same,TGI,MOLT-4 [13],76.2 µM
same,CC50,MOLT-4 [13],> 100 µM
same,growth at 0.1 µM,NCI-H226 [14],88%
